From ChEMBL document CHEMBL1140372, “Synthesis, structure-activity relationships, and biological properties of 1-heteroaryl-4-[omega-(1H-indol-3-yl)alkyl]piperazines, novel potential antipsychotics combining potent dopamine D2 receptor antagonism with potent serotonin reuptake inhibition” (J Med Chem, 2005) come the findings set out here.

pKi: −log10 of the molar value.

In experiment [1] the target is Sodium-dependent serotonin transporter (Mus musculus) (UniProt Q60857). In words: Effective dose against potentiation of 5-HTP induced serotonin syndrome in mice upon oral administration (Serotonin reuptake inhibitory activity). The experiment is classed as functional, organism-based.
For experiment [2], the target named is T1, D(2) dopamine receptor (Homo sapiens, UniProt P14416). In words: In vitro inhibitory constant against [3H]spiperone binding to human dopamine D2 receptor expressed in CHO cells. The experiment is classed as cell-based.
Experiment [3] addresses Sodium-dependent serotonin transporter (Rattus norvegicus, UniProt P31652). In words: In vitro inhibitory constant against [3H]paroxetine binding to rat frontal cortex membrane serotonin reuptake site. It is filed as tissue-based. A digest of the protocol:
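Rat frontal cortex membranes; serotonin reuptake sites labelled with [3H]paroxetine in competition binding. Ki (nM) calculated from at least three independent experiments.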

The target in experiment [4] is T1, D(2) dopamine receptor. In words: In vitro inhibitory constant against [3H]spiperone binding to human dopamine D2 receptor expressed in CHO cells; NA= not active. The experiment is classed as cell-based. Put shortly:
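Membrane preparation from CHO cells transfected with human D2L receptor; competition binding against [3H]spiperone.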

Chain of Sodium-dependent serotonin transporter (P31652 whole entry): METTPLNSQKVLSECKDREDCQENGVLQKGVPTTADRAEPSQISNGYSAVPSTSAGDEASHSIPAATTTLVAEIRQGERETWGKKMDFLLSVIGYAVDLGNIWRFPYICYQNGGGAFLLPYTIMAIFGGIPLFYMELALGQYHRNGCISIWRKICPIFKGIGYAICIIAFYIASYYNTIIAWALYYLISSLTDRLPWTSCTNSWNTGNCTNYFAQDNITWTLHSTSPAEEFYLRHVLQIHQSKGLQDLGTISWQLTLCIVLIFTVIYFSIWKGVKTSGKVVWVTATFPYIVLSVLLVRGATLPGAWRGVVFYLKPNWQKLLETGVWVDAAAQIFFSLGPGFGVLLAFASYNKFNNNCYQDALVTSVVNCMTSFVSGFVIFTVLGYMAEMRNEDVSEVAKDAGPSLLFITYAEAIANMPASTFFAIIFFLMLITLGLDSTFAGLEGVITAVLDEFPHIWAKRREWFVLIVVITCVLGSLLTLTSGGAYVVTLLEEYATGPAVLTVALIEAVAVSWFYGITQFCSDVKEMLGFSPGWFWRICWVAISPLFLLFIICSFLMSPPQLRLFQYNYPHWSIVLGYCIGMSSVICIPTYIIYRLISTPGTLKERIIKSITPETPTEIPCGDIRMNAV
T1 sequence (P14416 whole entry): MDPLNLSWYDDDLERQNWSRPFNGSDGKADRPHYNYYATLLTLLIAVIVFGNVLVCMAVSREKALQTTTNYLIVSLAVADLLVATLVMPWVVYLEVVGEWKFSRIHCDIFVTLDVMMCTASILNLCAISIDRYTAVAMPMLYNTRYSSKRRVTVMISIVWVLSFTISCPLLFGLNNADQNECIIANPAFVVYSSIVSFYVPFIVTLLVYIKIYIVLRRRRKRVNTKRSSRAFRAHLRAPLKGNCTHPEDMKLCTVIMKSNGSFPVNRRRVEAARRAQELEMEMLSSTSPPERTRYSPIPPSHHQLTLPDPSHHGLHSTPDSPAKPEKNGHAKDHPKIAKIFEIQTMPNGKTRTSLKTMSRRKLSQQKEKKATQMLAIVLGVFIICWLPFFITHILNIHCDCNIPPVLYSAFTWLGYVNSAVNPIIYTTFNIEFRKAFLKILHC
Chain of Sodium-dependent serotonin transporter (Mus musculus) (Q60857 whole entry): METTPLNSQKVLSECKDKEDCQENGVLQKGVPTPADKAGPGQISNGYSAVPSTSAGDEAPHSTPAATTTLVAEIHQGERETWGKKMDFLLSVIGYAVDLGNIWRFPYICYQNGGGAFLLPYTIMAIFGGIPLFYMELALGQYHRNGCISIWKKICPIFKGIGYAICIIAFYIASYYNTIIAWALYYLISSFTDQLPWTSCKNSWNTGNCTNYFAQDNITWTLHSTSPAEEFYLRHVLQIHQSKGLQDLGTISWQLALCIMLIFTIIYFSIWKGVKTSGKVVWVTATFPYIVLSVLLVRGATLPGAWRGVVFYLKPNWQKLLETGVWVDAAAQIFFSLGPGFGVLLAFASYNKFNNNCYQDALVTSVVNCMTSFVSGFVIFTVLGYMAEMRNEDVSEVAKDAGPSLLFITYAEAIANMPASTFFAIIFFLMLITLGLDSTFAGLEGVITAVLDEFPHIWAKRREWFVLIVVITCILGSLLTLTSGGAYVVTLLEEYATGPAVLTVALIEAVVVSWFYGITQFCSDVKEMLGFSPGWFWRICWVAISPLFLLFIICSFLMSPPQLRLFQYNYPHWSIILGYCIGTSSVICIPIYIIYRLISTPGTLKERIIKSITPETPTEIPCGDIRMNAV

Take `C[C@@H]1Oc2c(cccc2N2CCN(CCCc3c[nH]c4ccccc34)CC2)NC1=O`: the median effective dose (ED50) in experiment [1] was above 10 mg/kg. In addition, the pKi (at D(2) dopamine receptor [2]; in experiment [3]) was 9.00 each time.
In the case of `c1cc2c(c(N3CCN(CCCc4c[nH]c5ccccc45)CC3)c1)OCCN2`, the ED50 in experiment [1] was found to be 100 mg/kg. Besides, the values for the negative-log Ki (pKi) (on D(2) dopamine receptor [2]; in experiment [3]) were 7.75 and 8.82, respectively.
Taken in the same sequence, the figures for `O=C1CCc2c(cccc2N2CCN(CCCc3c[nH]c4ccccc34)CC2)N1` were 9 mg/kg, 7.94 and 8.82.
Consider `COc1ccc2[nH]cc(CCCN3CCN(c4cccc5c4OCCO5)CC3)c2c1`, for which the pKi on D(2) dopamine receptor [2] was 7.82.
Consider `c1cc2c(c(N3CCN(CCCc4c[nH]c5ccccc45)CC3)c1)OCCO2`, for which the ED50 in experiment [1] amounted to 22 mg/kg. At D(2) dopamine receptor [2], this compound gave a pKi of 7.68.
`c1cc2c(c(N3CCN(CCCCCc4c[nH]c5ccccc45)CC3)c1)OCCO2` showed a pKi at D(2) dopamine receptor [2] of 8.04.
The compound `Cc1cccc2c(CCCN3CCN(c4cccc5c4OCCO5)CC3)c[nH]c12` had a pKi at D(2) dopamine receptor [2] of 7.80.
Regarding `c1cc2c(c(N3CCN(CCc4c[nH]c5ccccc45)CC3)c1)OCCO2`, the figures for the pKi (at D(2) dopamine receptor [2]; in experiment [3]) were 7.35 and 7.92, respectively.
As to `Fc1ccc2c(CCCN3CCN(c4cccc5c4OCCO5)CC3)c[nH]c2c1`, in experiment [1], the ED50 is 30 mg/kg.
In turn, `Clc1cccc2[nH]cc(CCCN3CCN(c4cccc5c4OCCO5)CC3)c12` had a pKi on D(2) dopamine receptor [2] of 7.62.
Consider `Fc1cccc2[nH]cc(CCCN3CCN(c4cccc5c4OCCO5)CC3)c12`, for which the ED50 in experiment [1] amounted to 32 mg/kg. In addition, the pKi on D(2) dopamine receptor [2] is 8.09.
For the compound `c1cc2c(c(N3CCN(CCCc4c[nH]c5ccccc45)CC3)c1)CCCN2`, in experiment [1], the ED50 was 15 mg/kg. The values for the negative-log Ki (pKi) (on D(2) dopamine receptor [2]; in experiment [3]) were 7.95 and 8.96, respectively.
Take `c1ccc2c(CCC3CCNCC3)c[nH]c2c1` [INDALPINE]: on D(2) dopamine receptor [4], the Ki entry was “Not Active”.
On to `CC1(C)Oc2c(cccc2N2CCN(CCCc3c[nH]c4ccccc34)CC2)NC1=O`, for which the ED50 in experiment [1] was 7.3 mg/kg. The pKi on D(2) dopamine receptor [2] is 8.13; in experiment [3], 8.55.
As for `Fc1cccc2c(CCCN3CCN(c4cccc5c4OCCO5)CC3)c[nH]c12`, the ED50 in experiment [1] worked out at 28.4 mg/kg. At D(2) dopamine receptor [2], the pKi was 7.97.
With `Cc1ccc2[nH]cc(CCCN3CCN(c4cccc5c4OCCO5)CC3)c2c1`, the pKi in experiment [3] was 9.40.
As to `C[C@@H]1Oc2c(cccc2N2CCN(CCCc3c[nH]c4c(F)cccc34)CC2)NC1=O`, in experiment [1], the ED50 was found to be 10 mg/kg. The pKi at D(2) dopamine receptor [2] is 9.00; in experiment [3] it was 8.52.
For `CC1Oc2c(N3CCN(CCCc4c[nH]c5ccccc45)CC3)cccc2N(C)C1=O` (stereo unspecified), the ED50 in experiment [1] stood at 5.6 mg/kg. The pKi on D(2) dopamine receptor [2] was 7.45; in experiment [3] it was 8.85.
For `CC1CNc2cccc(N3CCN(CCCc4c[nH]c5ccccc45)CC3)c2C1` (stereo unspecified), the ED50 in experiment [1] is above 100 mg/kg. The pKi on D(2) dopamine receptor [2] was 7.82; in experiment [3], 8.57.
With `CC1Oc2c(cccc2N2CCN(CCCc3c[nH]c4ccccc34)CC2)NC1=O` (stereo unspecified), in experiment [1], the ED50 stood at 3 mg/kg. The pKi on D(2) dopamine receptor [2] was 8.35; in experiment [3] it was 9.40.
As to `Clc1cccc2c(CCCN3CCN(c4cccc5c4OCCO5)CC3)c[nH]c12`, the pKi at D(2) dopamine receptor [2] is 7.81.
`C[C@H]1Oc2c(cccc2N2CCN(CCCc3c[nH]c4ccc(F)cc34)CC2)NC1=O`: the ED50 in experiment [1] came out at 0.15 mg/kg. Further, the results for the negative logarithm of the Ki (pKi) (at D(2) dopamine receptor [2]; in experiment [3]) were 8.16 and 9.70, respectively.
Consider `c1cc2c(c(N3CCN(CCCc4c[nH]c5ccccc45)CC3)c1)CCCO2`, for which the median effective dose (ED50) in experiment [1] amounted to 100 mg/kg. The pKi at D(2) dopamine receptor [2] was 7.69.
On to `C[C@H]1Oc2c(cccc2N2CCN(CCCc3c[nH]c4ccccc34)CC2)NC1=O`, for which the ED50 in experiment [1] came to 3 mg/kg. In addition, the figures for the pKi (at D(2) dopamine receptor [2]; in experiment [3]) were 8.06 and 9.30, respectively.
Consider `C[C@H]1Oc2c(cccc2N2CCN(CCCc3c[nH]c4c(F)cccc34)CC2)NC1=O`, for which the ED50 in experiment [1] came to 30 mg/kg. The pKi on D(2) dopamine receptor [2] is 8.28; in experiment [3], 8.62.
As to `CN1CCCc2c1cccc2N1CCN(CCCc2c[nH]c3ccccc23)CC1`, the pKi at D(2) dopamine receptor [2] was 7.05; in experiment [3] it was 8.13.
As for `Clc1ccc2[nH]cc(CCCN3CCN(c4cccc5c4OCCO5)CC3)c2c1`, the pKi at D(2) dopamine receptor [2] was 7.50; in experiment [3], 9.30.
Take `Fc1ccc2[nH]cc(CCCN3CCN(c4cccc5c4OCCO5)CC3)c2c1`: the ED50 in experiment [1] is 2 mg/kg. This compound also had a pKi on D(2) dopamine receptor [2] of 7.72.
Take `c1cc2c(c(N3CCN(CCCCc4c[nH]c5ccccc45)CC3)c1)OCCO2`: the ED50 in experiment [1] was above 30 mg/kg. The pKi on D(2) dopamine receptor [2] was 8.29; in experiment [3], 7.22.
The like results for `O=C1COc2c(cccc2N2CCN(CCCc3c[nH]c4ccccc34)CC2)N1` were, in that order, 30 mg/kg, 8.37 and 9.22.
As for `C[C@@H]1Oc2c(cccc2N2CCN(CCCc3c[nH]c4ccc(F)cc34)CC2)NC1=O`, the ED50 in experiment [1] was found to be 0.7 mg/kg. Moreover, the negative-log Ki (pKi) is 8.33 on D(2) dopamine receptor [2] and 9.15 in experiment [3].
`Clc1ccc2c(CCCN3CCN(c4cccc5c4OCCO5)CC3)c[nH]c2c1`: the median effective dose (ED50) in experiment [1] was 86 mg/kg. Moreover, the negative-log Ki (pKi) at D(2) dopamine receptor [2] is 8.68.

Usually ED50 stands for the dose at which the effect has come halfway, by size or by number of responders. For orientation: pKi means −log10 of the Ki, conventionally taken in molar units.
